Results collected from several papers.
Lines come from different studies, so protocols differ.
Read-out: cell growth or viability

COc1ccc(NC(=O)c2c(Nc3ccccc3)sc(C(=O)NN=Cc3ccccc3)c2NC(C)=O)cc1
viability (HCT-116; SRB; 1 µM, 48 h): 77.3%

C=CC(=O)N1CCC[C@@H](n2nc(-c3ccc(Oc4ccccc4)cc3)c3c(N)ncnc32)C1
GI50 (DOHH-2; ATP luminescence; 72 h): 17 µM

Cc1ccc(C(=O)NCc2ccsc2)cc1C#Cc1cn(C)c2ncnc(N)c12
GI50 (32D): 0.106 µM

COc1ccc2occ(/C=C/c3cc(OC)c(OC)c(OC)c3)c(=O)c2c1
CC50 (HSC-2; MTT; 7 h): 20 µM

Cn1nnc2c(C(N)=O)ncn2c1=O
EC50 (KATO3): 592 µM

COc1ccc(NC(=O)c2c(Nc3ccccc3)sc(C#N)c2NC(=O)CNc2ccc(C)cc2)cc1
viability (HCT-116; SRB; 10 nM, 48 h): 92.4%

C[C@@H]1[C@H](O)[C@@H](C)/C=C/C=C/C=C/C=C/C=C/C=C/C=C/[C@H](O[C@@H]2O[C@H](C)[C@@H](O)[C@H](N)[C@@H]2O)C[C@@H]2O[C@](O)(C[C@@H](O)C[C@@H](O)[C@H](O)CC[C@@H](O)C[C@@H](O)CC(=O)O[C@H]1C)C[C@H](O)[C@H]2C(=O)O
inhibition (DH82; MTS; 200 µM, 72 h): 42%

COc1ccc(NC(=O)c2c(Nc3ccccc3)sc(C#N)c2NC(=O)CNc2ccccc2Cl)cc1
viability (HCT-116; SRB; 10 nM, 48 h): 87.7%

CCCCCCCCCCCCCCCCOP(=O)([O-])OCC[N+](C)(C)C
inhibition (DH82; MTS; 20 µM, 24 h): 43.9%

COc1cc(-c2ccc(-c3ccc(C(=N)N)nc3)s2)cc(OC)c1OC
GI50 (EKVX; SRB): 5.19 µM

COc1ccc(NC(=O)c2c(Nc3ccccc3)sc(C#N)c2NC(=O)CNc2ccccc2[N+](=O)[O-])cc1
viability (HCT-116; SRB; 10 µM, 48 h): 72.7%

CC(C)Cc1nn(C)c(=O)c2c(SCCCO)n(Cc3cc(NCCCCCN)nc4ccccc34)cc12
EC50 (Raji; MTT; 96 h): 0.055 µM

COc1ccc2occ(/C=C/c3ccc(O)cc3)c(=O)c2c1
CC50 (HSC-2; MTT; 23 h): < 0.39 µM

Cc1ccc(C(=O)NCc2ccsc2)cc1C#Cc1cn(C2CCCC2)c2ncnc(N)c12
GI50 (32D): > 1 µM

COc1ccc(NC(=O)c2c(Nc3ccccc3)sc(C(=O)NN=Cc3cc(OC)c(OC)c(OC)c3)c2NC(C)=O)cc1
viability (HCT-116; SRB; 1 µM, 48 h): 78.4%

FC1CCN(C2(CNCc3ccc(-c4ccccc4Cl)o3)COC2)C1 (stereo not shown)
viability (U-87 MG; 30 µM, 48 h): 45.4%

CC(C)Cc1nn(C)c(=O)c2c(SCCCO)n(Cc3cnc(Cl)c4ccccc34)cc12
EC50 (Raji; MTT; 96 h): 0.06 µM

CCOC(=O)c1c(C)ncn1CC(c1cn(C)c2ccc([N+](=O)[O-])cc12)c1cn(C)c2ccc([N+](=O)[O-])cc12
inhibition (DH82; MTS; 200 µM, 72 h): 43%

COc1ccc(/C=C/c2coc3ccc(OC)cc3c2=O)cc1
CC50 (HSC-2; MTT; 6.7 h): 21 µM

COc1ccc(NCC(=O)Nc2c(C#N)sc(Nc3ccccc3)c2C(=O)Nc2ccc(OC)cc2)cc1
viability (HCT-116; SRB; 1 nM, 48 h): 99.5%

Cc1ccc(C(=O)NCc2ccsc2)cc1C#Cc1cn(C2CCC2)c2ncnc(N)c12
GI50 (32D): > 1 µM

c1ccc(-c2ccc(CNCC3(N4CCCC4)COC3)o2)cc1
viability (U-87 MG; 30 µM, 48 h): 0.534%

COc1ccc(C=NNC(=O)c2sc(Nc3ccccc3)c(C(=O)Nc3ccc(OC)cc3)c2NC(C)=O)cc1
viability (HCT-116; SRB; 0.1 µM, 48 h): 72.5%

CC(C)Cc1nn(C)c(=O)c2c(SCCCO)n(Cc3ccnc(NCCCCCN)c3)cc12
EC50 (Raji; MTT; 96 h): 0.69 µM

c1ccc(-c2ccc(CNCC3(N4CCCC4)COC3)s2)cc1
viability (U-87 MG; 30 µM, 48 h): 55.6%

COc1ccc(-c2ccc(-c3ccc(C(=N)N)nc3)s2)cc1
GI50 (OVCAR-8; SRB): 2.12 µM

COc1ccc(NC(=O)c2c(Nc3ccccc3)sc(C(=O)NN=Cc3ccc(C)cc3)c2NC(C)=O)cc1
viability (HCT-116; SRB; 10 nM, 48 h): 90.2%

CCn1cc(C#Cc2cc(C(=O)NCc3ccsc3)ccc2C)c2c(N)ncnc21
GI50 (32D): 0.0233 µM
